How the values were obtained:
[1] = target: T1, 3-beta-hydroxysteroid-Delta(8),Delta(7)-isomerase (Cavia porcellus, UniProt Q60490); experiment: Displacement of [3H]-emopamil from delta(8)-delta(7) sterol isomerase in guinea pig liver membranes; type: cell membranes, Membrane; conditions: read-out: Ki(app)
T1 sequence (Q60490 whole entry): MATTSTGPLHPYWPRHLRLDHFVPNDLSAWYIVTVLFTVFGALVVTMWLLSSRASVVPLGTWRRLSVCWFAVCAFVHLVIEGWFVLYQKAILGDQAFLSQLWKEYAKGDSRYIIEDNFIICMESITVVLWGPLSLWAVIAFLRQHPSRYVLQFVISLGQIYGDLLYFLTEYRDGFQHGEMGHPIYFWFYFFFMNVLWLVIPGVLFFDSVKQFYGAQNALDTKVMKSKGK
In short: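 Assay followed Moebius et al. Inhibition curves used 6–9 drug concentrations over two or three experiments run in duplicate. IC50 is the concentration giving 50% loss of specific radioligand binding. Apparent Ki came from nonlinear curve fitting.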

[2] = target: Sigma non-opioid intracellular receptor 1 (Cavia porcellus, UniProt Q60492); experiment: Displacement of [3H]-(+)-pentazocine from sigma1 receptor in guinea pig brain membranes without cerebellum; type: cell membranes, Membrane; conditions: read-out: Ki(app)
[3] = Displacement of [3H]DTG from sigma 2 receptor in rat liver membranes; type: cell membranes, Membrane; conditions: read-out: Ki(app)
In short: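 Sigma-2 site labelled with [3H]-DTG at 30 Ci/mmol, following Matsumoto et al. Curves used 6–9 concentrations of test drug, repeated in two or three experiments with duplicate samples. IC50 (50% inhibition of specific binding) and apparent Ki were obtained by nonlinear curve fitting.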

[4] = Selectivity ratio of Ki for sigma 2 receptor in rat liver membranes to Ki for sigma 1 receptor in guinea pig brain membranes; type: cell membranes; conditions: Membrane
[5] = target: Sigma non-opioid intracellular receptor 1 (Rattus norvegicus, UniProt Q9R0C9); experiment: Binding affinity to sigma1 receptor in rat brain membranes; type: cell membranes
In short: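 Radioligand displacement binding. IC50 is the concentration inhibiting 50% of specific radioligand binding, from 6–9 concentrations of the test drug, run in two or three experiments with duplicate samples. Apparent Ki came from nonlinear curve fitting. Compounds were tested as hydrochloride salts, or as free bases in some cases.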

[6] = target: Sigma non-opioid intracellular receptor 1 (Cavia porcellus) (UniProt Q60492); experiment: Displacement of [3H]-(+)-pentazocine from sigma 1 receptor in guinea pig brain membranes at 10^-10 M; type: cell membranes; conditions: Membrane
Sigma non-opioid intracellular receptor 1 (Cavia porcellus), sequence (Q60492 whole entry): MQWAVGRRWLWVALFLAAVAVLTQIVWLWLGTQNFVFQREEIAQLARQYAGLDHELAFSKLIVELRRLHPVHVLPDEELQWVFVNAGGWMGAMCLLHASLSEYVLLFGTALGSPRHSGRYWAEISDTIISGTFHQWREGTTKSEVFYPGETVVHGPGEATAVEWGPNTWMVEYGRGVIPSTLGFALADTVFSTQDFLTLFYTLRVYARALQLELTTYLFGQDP

Sigma non-opioid intracellular receptor 1 (Cavia porcellus, UniProt Q60492), sequence (Q60492 whole entry): as above
Sigma non-opioid intracellular receptor 1 (Rattus norvegicus, UniProt Q9R0C9), sequence (Q9R0C9 whole entry): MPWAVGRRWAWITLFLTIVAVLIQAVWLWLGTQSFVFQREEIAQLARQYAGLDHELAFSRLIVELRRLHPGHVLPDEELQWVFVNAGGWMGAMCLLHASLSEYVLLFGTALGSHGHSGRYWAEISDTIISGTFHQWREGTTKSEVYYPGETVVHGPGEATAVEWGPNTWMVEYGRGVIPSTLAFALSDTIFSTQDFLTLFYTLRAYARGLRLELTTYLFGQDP

Ki [1] | Ki [2] | Ki [3] | Ratio Ki [4] | Ki [5] | inhibition [6] | SMILES
 | 3690 nM | 1810 nM | 0.4 |  |  | CC1(C)CCCN(Cc2cc3ccccc3o2)C1
0.2 nM | 0.38 nM | 37.5 nM | 101 |  |  | CC1(C)CCCN(CCCC2CCCCc3ccccc32)C1 (racemic)
 | 339 nM | 1990 nM | 5.6 |  |  | CC1(C)CCCN(CCCn2nnc3ccccc32)C1
1.1 nM | 63.5 nM | 42.3 nM | 0.7 |  |  | CC1(C)CCCN(CCCc2cccc3occc23)C1
1.54 nM | 1.75 nM | 242 nM | 138 |  |  | CC1(C)CCCN(CCCCC2CCc3ccccc32)C1 (stereo unspecified)
115 nM | 566 nM | 742 nM | 1.3 |  |  | CC1(C)CCCN(CCNc2nc3ccccc3s2)C1
0.9 nM | 52 nM | 63.6 nM | 1.2 |  |  | CC1(C)CCCN(CCCc2cccc3sccc23)C1
 | 50.9 nM | 194 nM | 3.8 |  |  | CC1(C)CCCN(CCCn2ccc3ccccc32)C1

Second part, the compound before the results:

SMILES | Ki [1] | Ki [2] | Ki [3] | Ratio Ki [4] | Ki [5] | inhibition [6]
CC1(C)CCCN(CC(=O)Nc2nc3c(s2)C(=O)CCC3)C1 | > 10000 nM | > 10000 nM | > 10000 nM |  |  | 
CC1(C)CCCN(CCCc2c[nH]c3ccccc23)C1 |  | 41.6 nM | 110 nM | 2.6 |  | 
CC1(C)CCCN(CCCC2CCCc3[nH]ccc32)C1 (racemic) |  | 27.1 nM | 119 nM | 4.4 |  | 
Cc1ccccc1NC(=N)Nc1ccccc1C [DITOLYLGUANIDINE] |  |  | 34.3 nM |  |  | 
CC(C(O)c1ccc(O)cc1)N1CCC(Cc2ccccc2)CC1 (racemic) [IFENPRODIL] | 15 nM |  |  |  |  | 
CC1(C)CCCN(CCNc2nccs2)C1 | 1400 nM | 459 nM | 3330 nM | 7.2 |  | 
CC1(C)CCCN(CCCC2CCCc3sccc32)C1 (racemic) [listing 1 of 3 here] | 3.07 nM | 0.21 nM | 38 nM |  |  | 
CC1(C)CCCN(CCCCN2CCCC(C)(C)C2)C1 | 213 nM | 14.1 nM | 414 nM | 29 |  | 
CC1(C)CCCN(CCCCC2CCCCC2)C1 | 3.8 nM | 1.02 nM | 19.6 nM | 19 |  | 
CC1(C)CCCN(CCCC2CCCc3sccc32)C1 (racemic) [listing 2 of 3 here] |  |  |  | 180 |  | 
COc1cccc2c1CCCC2CCCCN1CCCC(C)(C)C1 (stereo unspecified) | 0.67 nM | 2.12 nM | 247 nM | 117 |  | 
CC1(C)CCCN(CCCCC2CCCCc3ccccc32)C1 (racemic) | 7.3 nM | 0.14 nM | 65.9 nM | 471 |  | 
CC1(C)CCCN(CCCC2CCCc3sccc32)C1 (racemic) [listing 3 of 3 here] |  |  |  |  | > 3960 nM | 
CC1(C)CCCN(CCNc2nc3c(s2)C(=O)CCC3)C1 | > 10000 nM | > 10000 nM | > 10000 nM |  |  | 
CC1(C)CCCN(CCCCCC2CCCc3sccc32)C1 (racemic) | 2.11 nM |  | 28.1 nM |  |  | 78%
